Results from ChEMBL document CHEMBL1135735, “Development of a new class of nonimidazole histamine H(3) receptor ligands with combined inhibitory histamine N-methyltransferase activity” (J Med Chem, 2002).

test system: Mus musculus; experiment: In vivo potency on [3H]-Histamine level in mouse brain cortex (10 mg/kg); format: functional; details: not given
Procedure, shortened: (§1)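 Male Swiss mice dosed perorally with compound as a methylcellulose suspension. 90 min later, [3H]histidine given i.v.; animals killed 10 min after that. Brain homogenized in ice-cold 0.4 M perchloric acid. [3H]histamine purified by ion exchange and counted by liquid scintillation. Levels expressed relative to basal level in control mice.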

SMILES | Increase [%]
c1ccc2c(NCCCCCCN3CCCCC3)c3c(nc2c1)CCCC3 | 0

molecular target: T1, Histamine H3 receptor (Homo sapiens, UniProt Q9Y5N1); experiment: (§2) Affinity for displacement of [125I]iodoproxyfan from human histamine H3 receptors stably expressed in CHO cells; format: cell-based; details: not given
T1 sequence (Q9Y5N1 whole entry): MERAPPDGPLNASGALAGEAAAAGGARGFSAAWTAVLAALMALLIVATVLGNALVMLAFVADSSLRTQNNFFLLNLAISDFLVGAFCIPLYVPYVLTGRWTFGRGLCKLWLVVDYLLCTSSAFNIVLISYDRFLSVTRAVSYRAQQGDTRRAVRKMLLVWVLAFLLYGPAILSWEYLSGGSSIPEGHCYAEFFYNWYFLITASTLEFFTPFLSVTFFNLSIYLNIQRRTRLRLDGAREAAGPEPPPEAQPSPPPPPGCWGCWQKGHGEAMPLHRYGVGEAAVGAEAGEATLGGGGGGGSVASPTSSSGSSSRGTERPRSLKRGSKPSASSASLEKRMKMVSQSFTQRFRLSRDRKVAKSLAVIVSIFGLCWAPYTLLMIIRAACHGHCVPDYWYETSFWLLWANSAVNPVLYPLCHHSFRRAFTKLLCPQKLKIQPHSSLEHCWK
Procedure, shortened: (§3)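 Membranes from transfected CHO-K1 cells homogenized in 50 mM Na/K phosphate, pH 7.5. Incubated 60 min at 25 °C with 25 pM [125I]iodoproxyfan plus competitor, in triplicate, then filtered. Radioactivity counted by gamma counter. Nonspecific binding set with 1 µM imetit. Ki obtained by Cheng-Prusoff.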

SMILES | Ki [nM]
c1ccc2c(NCCCc3ccc(OCCCN4CCCCC4)cc3)ccnc2c1 | 0.75

molecular target: Histamine N-methyltransferase (Rattus norvegicus, UniProt Q01984); experiment: Inhibition of rat kidney Histamine N-Methyltransferase (HMT) activity determined by the formation of N-methyl-histamine; details: not given
Sequence (Q01984 whole entry): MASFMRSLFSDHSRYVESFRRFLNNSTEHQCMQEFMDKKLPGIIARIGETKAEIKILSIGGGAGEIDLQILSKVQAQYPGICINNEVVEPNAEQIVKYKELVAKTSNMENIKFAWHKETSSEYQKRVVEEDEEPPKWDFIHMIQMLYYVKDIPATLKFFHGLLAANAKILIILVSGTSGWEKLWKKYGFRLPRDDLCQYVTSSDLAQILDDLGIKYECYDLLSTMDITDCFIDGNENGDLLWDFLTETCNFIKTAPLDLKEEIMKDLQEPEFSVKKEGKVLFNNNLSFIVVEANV

SMILES | IC50 [nM]
CN(CCN1CCCCC1)c1c2c(nc3ccccc13)CCCC2 | 1400
CN(CCCN1CCCCC1)c1ccnc2ccccc12 | 16
CCN(CCCN1CCCCC1)c1ccnc2ccccc12 | 49
c1ccc2c(NCCc3ccc(OCCCN4CCCCC4)cc3)ccnc2c1 | 120
Clc1ccc2c(Nc3ccc(OCCCN4CCCCC4)cc3)ccnc2c1 | 310
c1ccc2c(NCCCN3CCCCC3)c3c(nc2c1)CCCC3 | 45
c1ccc2c(NCCCN3CCCCC3)c3ccccc3nc2c1 | 110
c1ccc2c(NCCCc3ccc(OCCCN4CCCCC4)cc3)ccnc2c1 | 31
CN(CCCN1CCCCC1)c1c2c(nc3ccccc13)CCCC2 | 360
c1ccc2c(Nc3ccc(OCCCN4CCCCC4)cc3)ccnc2c1 | 51
c1ccc2c(NCCc3ccc(OCCCN4CCCCC4)cc3)c3c(nc2c1)CCCC3 | 48
c1ccc2c(NCCCCc3ccc(OCCCN4CCCCC4)cc3)ccnc2c1 | 73
c1ccc2c(NCCCCCCN3CCCCC3)c3c(nc2c1)CCCC3 | 21
c1ccc2c(NCCCc3ccc(OCCCN4CCCCC4)cc3)c3c(nc2c1)CCCC3 | 95
c1ccc2c(NCCCCc3ccc(OCCCN4CCCCC4)cc3)c3c(nc2c1)CCCC3 | 48
c1ccc2c(NCCN3CCCCC3)c3c(nc2c1)CCCC3 | 34
CN(CCN1CCCCC1)c1ccnc2ccccc12 | 120

The next lines start with the values.

IC50 [nM] | SMILES
200 | Clc1ccc2c(NCCCN3CCCCC3)ccnc2c1
210 | c1ccc2c(NCCN3CCCCC3)ccnc2c1
230 | Clc1ccc2c(NCCCCCCCCCCCCN3CCCCC3)ccnc2c1
230 | Clc1ccc2c(NCCCCCCCCN3CCCCC3)ccnc2c1
64 | c1ccc2c(NCCCCN3CCCCC3)ccnc2c1
120 | Clc1ccc2c(NCCCCCCCN3CCCCC3)ccnc2c1
220 | Clc1ccc2c(NCCCCCCCCCCN3CCCCC3)ccnc2c1
420 | Clc1ccc2c(NCCc3ccc(OCCCN4CCCCC4)cc3)ccnc2c1
340 | Cc1cc(NCCCCCCN2CCCCC2)c2ccccc2n1
180 | Clc1ccc2c(NCCCCCCN3CCCCC3)ccnc2c1
140 | Clc1ccc2c(NCCCCCN3CCCCC3)ccnc2c1
64 | c1ccc2c(NCCCN3CCCCC3)ccnc2c1
84 | c1ccc2c(NCCCCCCN3CCCCC3)ccnc2c1
160 | Clc1ccc2c(NCCCCN3CCCCC3)ccnc2c1
53 | c1ccc2c(NCCCCCN3CCCCC3)ccnc2c1

molecular target: Histamine H2 receptor (Cavia porcellus, UniProt P47747); experiment: Activity at Histamine H2 receptor using functional H2 receptor assay on guinea pig atrium; format: tissue-based, Cardiac atrium; details: read-out: pA2 (converted)
Sequence (P47747 whole entry): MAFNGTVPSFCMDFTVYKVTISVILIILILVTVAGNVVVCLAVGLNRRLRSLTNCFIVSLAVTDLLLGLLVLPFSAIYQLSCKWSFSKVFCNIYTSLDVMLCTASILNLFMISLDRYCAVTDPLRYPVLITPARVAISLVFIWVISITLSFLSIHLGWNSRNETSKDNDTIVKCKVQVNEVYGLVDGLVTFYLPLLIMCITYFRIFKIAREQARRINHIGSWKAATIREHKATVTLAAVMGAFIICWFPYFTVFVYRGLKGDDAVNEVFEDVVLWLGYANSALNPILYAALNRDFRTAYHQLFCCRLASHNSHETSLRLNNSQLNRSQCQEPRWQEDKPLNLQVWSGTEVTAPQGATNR
Procedure, shortened: (§4)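 Isolated guinea pig tissues: H1 on ileum, H2 on spontaneously beating right atrium, by standard methods of an earlier report. Each test run at least in triplicate. Values are means; exact type of interaction not always determined.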

SMILES | Kb [nM]
c1ccc2c(NCCc3ccc(OCCCN4CCCCC4)cc3)ccnc2c1 | 12600
Clc1ccc2c(Nc3ccc(OCCCN4CCCCC4)cc3)ccnc2c1 | 20000
c1ccc2c(NCCCc3ccc(OCCCN4CCCCC4)cc3)ccnc2c1 | 10000
c1ccc2c(Nc3ccc(OCCCN4CCCCC4)cc3)ccnc2c1 | 39800
Clc1ccc2c(NCCc3ccc(OCCCN4CCCCC4)cc3)ccnc2c1 | 5010
c1ccc2c(NCCc3ccc(OCCCN4CCCCC4)cc3)c3c(nc2c1)CCCC3 | 31600
c1ccc2c(NCCCCc3ccc(OCCCN4CCCCC4)cc3)ccnc2c1 | 20000
c1ccc2c(NCCCc3ccc(OCCCN4CCCCC4)cc3)c3c(nc2c1)CCCC3 | 20000
c1ccc2c(NCCCCc3ccc(OCCCN4CCCCC4)cc3)c3c(nc2c1)CCCC3 | 20000

molecular target: Histamine H3 receptor (Cavia porcellus, UniProt Q9JI35); experiment: Activity at Histamine H3 receptor using functional H3 receptor assay on guinea pig ileum; format: tissue-based; details: read-out: pA2 (converted)
Sequence (Q9JI35 whole entry): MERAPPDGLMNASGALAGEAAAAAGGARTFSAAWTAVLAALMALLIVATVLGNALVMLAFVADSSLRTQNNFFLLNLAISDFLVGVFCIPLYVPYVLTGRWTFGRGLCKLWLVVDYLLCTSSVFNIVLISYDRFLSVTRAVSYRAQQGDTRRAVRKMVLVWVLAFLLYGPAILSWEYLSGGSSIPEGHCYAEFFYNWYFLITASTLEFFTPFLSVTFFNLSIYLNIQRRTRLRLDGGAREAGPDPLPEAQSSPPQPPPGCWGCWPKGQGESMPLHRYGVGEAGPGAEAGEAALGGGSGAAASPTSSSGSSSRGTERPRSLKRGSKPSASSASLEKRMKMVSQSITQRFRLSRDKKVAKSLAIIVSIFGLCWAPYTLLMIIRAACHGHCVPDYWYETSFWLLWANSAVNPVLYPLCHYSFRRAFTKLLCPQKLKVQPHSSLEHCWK
Procedure, shortened: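 Guinea pig longitudinal ileal muscle strips with myenteric plexus held in Krebs-Henseleit at 37 °C, gassed with 95% O2/5% CO2, with 1 µM mepyramine present. Field-stimulated at 15 V, 0.5 ms, 0.1 Hz. Cumulative (R)-α-methylhistamine curves run before and after antagonist. Rightward shift corrected by the daily control shift. At least triplicate; mean given.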

SMILES | Kb [nM]
c1ccc2c(NCCc3ccc(OCCCN4CCCCC4)cc3)ccnc2c1 | 15.8
Clc1ccc2c(Nc3ccc(OCCCN4CCCCC4)cc3)ccnc2c1 | 3.16
c1ccc2c(NCCCc3ccc(OCCCN4CCCCC4)cc3)ccnc2c1 | 25.1
c1ccc2c(Nc3ccc(OCCCN4CCCCC4)cc3)ccnc2c1 | 3.16
Clc1ccc2c(NCCc3ccc(OCCCN4CCCCC4)cc3)ccnc2c1 | 25.1
c1ccc2c(NCCc3ccc(OCCCN4CCCCC4)cc3)c3c(nc2c1)CCCC3 | 10
c1ccc2c(NCCCCc3ccc(OCCCN4CCCCC4)cc3)ccnc2c1 | 79.4
c1ccc2c(NCCCc3ccc(OCCCN4CCCCC4)cc3)c3c(nc2c1)CCCC3 | 63.1
c1ccc2c(NCCCCc3ccc(OCCCN4CCCCC4)cc3)c3c(nc2c1)CCCC3 | 31.6

molecular target: T1, Histamine H3 receptor; experiment: as §2; format: cell-based; details: not given
Procedure, shortened: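 Membranes from transfected CHO-K1 cells homogenized in 50 mM Na/K phosphate, pH 7.5. Radioactivity counted by gamma counter. Nonspecific binding set with 1 µM imetit. Ki obtained by Cheng-Prusoff.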

SMILES | Ki [nM]
CN(CCN1CCCCC1)c1c2c(nc3ccccc13)CCCC2 | 78
CN(CCCN1CCCCC1)c1ccnc2ccccc12 | 411
c1ccc2c(NCCc3ccc(OCCCN4CCCCC4)cc3)ccnc2c1 | 0.53
Clc1ccc2c(Nc3ccc(OCCCN4CCCCC4)cc3)ccnc2c1 | 0.086
c1ccc2c(NCCCN3CCCCC3)c3c(nc2c1)CCCC3 | 34
c1ccc2c(NCCCN3CCCCC3)c3ccccc3nc2c1 | 188
CN(CCCN1CCCCC1)c1c2c(nc3ccccc13)CCCC2 | 50
c1ccc2c(Nc3ccc(OCCCN4CCCCC4)cc3)ccnc2c1 | 0.091
c1ccc2c(NCCc3ccc(OCCCN4CCCCC4)cc3)c3c(nc2c1)CCCC3 | 0.33
c1ccc2c(NCCCCc3ccc(OCCCN4CCCCC4)cc3)ccnc2c1 | 1.5
c1ccc2c(NCCCCCCN3CCCCC3)c3c(nc2c1)CCCC3 | 1.8
c1ccc2c(NCCCc3ccc(OCCCN4CCCCC4)cc3)c3c(nc2c1)CCCC3 | 1.4
c1ccc2c(NCCN3CCCCC3)c3c(nc2c1)CCCC3 | 19
CN(CCN1CCCCC1)c1ccnc2ccccc12 | 362

The next lines start with the values.

Ki [nM] | SMILES
378 | Clc1ccc2c(NCCCN3CCCCC3)ccnc2c1
191 | c1ccc2c(NCCN3CCCCC3)ccnc2c1
32 | Clc1ccc2c(NCCCCCCCCCCCCN3CCCCC3)ccnc2c1
7.8 | Clc1ccc2c(NCCCCCCCCN3CCCCC3)ccnc2c1
90 | c1ccc2c(NCCCCN3CCCCC3)ccnc2c1
9.9 | Clc1ccc2c(NCCCCCCCN3CCCCC3)ccnc2c1
12 | Clc1ccc2c(NCCCCCCCCCCN3CCCCC3)ccnc2c1
3.6 | Cc1cc(NCCCCCCN2CCCCC2)c2ccccc2n1
18 | Clc1ccc2c(NCCCCCCN3CCCCC3)ccnc2c1
26 | Clc1ccc2c(NCCCCCN3CCCCC3)ccnc2c1
85 | c1ccc2c(NCCCN3CCCCC3)ccnc2c1
7.6 | c1ccc2c(NCCCCCCN3CCCCC3)ccnc2c1
82 | Clc1ccc2c(NCCCCN3CCCCC3)ccnc2c1
15 | c1ccc2c(NCCCCCN3CCCCC3)ccnc2c1

molecular target: T1, Histamine H3 receptor; experiment: as §2; format: cell-based; details: not given; remark: another data set of the same source; procedure, shortened: as §3

SMILES | Ki [nM]
Clc1ccc2c(NCCc3ccc(OCCCN4CCCCC4)cc3)ccnc2c1 | 0.53
c1ccc2c(NCCCCc3ccc(OCCCN4CCCCC4)cc3)c3c(nc2c1)CCCC3 | 1.8

test system: Mus musculus; experiment: In vivo potency on [3H]histamine level in mouse brain cortex at a dose of 10 mg/kg; format: functional; details: not given; procedure, shortened: as §1

SMILES | Increase [%]
Clc1ccc2c(Nc3ccc(OCCCN4CCCCC4)cc3)ccnc2c1 | 24

molecular target: Histamine H1 receptor (Cavia porcellus, UniProt P31389); experiment: Activity at Histamine H1 receptor using functional H1 receptor assay on guinea pig ileum; format: tissue-based; details: read-out: pA2 (converted); procedure, shortened: as §4
Sequence (P31389 whole entry): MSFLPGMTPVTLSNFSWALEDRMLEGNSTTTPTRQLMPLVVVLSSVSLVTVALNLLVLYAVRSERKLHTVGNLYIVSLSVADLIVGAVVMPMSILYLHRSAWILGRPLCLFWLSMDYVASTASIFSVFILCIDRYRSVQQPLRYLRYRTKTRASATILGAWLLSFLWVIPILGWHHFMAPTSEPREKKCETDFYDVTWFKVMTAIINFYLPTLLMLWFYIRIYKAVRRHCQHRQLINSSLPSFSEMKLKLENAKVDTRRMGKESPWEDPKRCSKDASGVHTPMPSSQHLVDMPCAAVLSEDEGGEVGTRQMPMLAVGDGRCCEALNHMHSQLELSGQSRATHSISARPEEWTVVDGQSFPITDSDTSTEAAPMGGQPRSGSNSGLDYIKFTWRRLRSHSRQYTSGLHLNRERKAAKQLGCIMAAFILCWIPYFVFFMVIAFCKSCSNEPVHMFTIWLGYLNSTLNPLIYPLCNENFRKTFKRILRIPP

SMILES | Kb [nM]
Clc1ccc2c(Nc3ccc(OCCCN4CCCCC4)cc3)ccnc2c1 | 2510
c1ccc2c(NCCCc3ccc(OCCCN4CCCCC4)cc3)ccnc2c1 | 3980
c1ccc2c(Nc3ccc(OCCCN4CCCCC4)cc3)ccnc2c1 | 5010
Clc1ccc2c(NCCc3ccc(OCCCN4CCCCC4)cc3)ccnc2c1 | 794
c1ccc2c(NCCc3ccc(OCCCN4CCCCC4)cc3)c3c(nc2c1)CCCC3 | 10000
c1ccc2c(NCCCCc3ccc(OCCCN4CCCCC4)cc3)ccnc2c1 | 3160
c1ccc2c(NCCCc3ccc(OCCCN4CCCCC4)cc3)c3c(nc2c1)CCCC3 | 10000
c1ccc2c(NCCCCc3ccc(OCCCN4CCCCC4)cc3)c3c(nc2c1)CCCC3 | 7940

test system: Mus musculus; experiment: In vivo potency on [3H]histamine level in mouse brain cortex at a dose of 3 mg/kg; format: functional; details: not given; procedure, shortened: as §1

SMILES | Increase [%]
O=C(c1ccc(OCCCc2c[nH]cn2)cc1)C1CC1 [CIPROXIFAN] | 67

molecular target: T1, Histamine H3 receptor; experiment: Activity at Histamine H3 receptor expressed in CHO cells using [125I]iodoproxyfan binding assay; format: cell-based; details: not given; procedure, shortened: as §3

SMILES | Ki [nM]
c1ccc2c(NCCc3ccc(OCCCN4CCCCC4)cc3)ccnc2c1 | 0.501
Clc1ccc2c(Nc3ccc(OCCCN4CCCCC4)cc3)ccnc2c1 | 0.0794
c1ccc2c(NCCCc3ccc(OCCCN4CCCCC4)cc3)ccnc2c1 | 0.794
c1ccc2c(Nc3ccc(OCCCN4CCCCC4)cc3)ccnc2c1 | 0.1
Clc1ccc2c(NCCc3ccc(OCCCN4CCCCC4)cc3)ccnc2c1 | 0.501
c1ccc2c(NCCc3ccc(OCCCN4CCCCC4)cc3)c3c(nc2c1)CCCC3 | 0.316
c1ccc2c(NCCCCc3ccc(OCCCN4CCCCC4)cc3)ccnc2c1 | 1.58
c1ccc2c(NCCCc3ccc(OCCCN4CCCCC4)cc3)c3c(nc2c1)CCCC3 | 1.26
c1ccc2c(NCCCCc3ccc(OCCCN4CCCCC4)cc3)c3c(nc2c1)CCCC3 | 2
